Source: ChEMBL document CHEMBL1127817, “Antitumor agents. 150. 2',3',4',5',5,6,7-substituted 2-phenyl-4-quinolones and related compounds: their synthesis, cytotoxicity, and inhibition of tubulin polymerization” (J Med Chem, 1994)
pIC50: −log10 of the molar value.

How the values were obtained:
HCT-116 = experiment: In vitro inhibition of tumor cell growth of HCT116, colon cancer cell line; type: functional; settings: Homo sapiens
NCI-H226 = experiment: In vitro inhibition of tumor cell growth of NCI-H226, a non small-cell lung cancer cell line; type: functional; settings: Homo sapiens
OVCAR-3 = experiment: In vitro inhibition of tumor cell growth of OVCAR-3, ovarian cancer cell line; type: functional; settings: Homo sapiens
RXF 393 = experiment: In vitro inhibition of tumor cell growth of RXF-393, renal cancer cell line; type: functional; settings: Homo sapiens
SF-268 [1] = experiment: In vitro inhibition of tumor cell growth of SF-268, CNS tumor cell line; type: functional; settings: Homo sapiens
SK-MEL-5 = experiment: In vitro inhibition of tumor cell growth of SK-Mel-5, melanoma cell line; type: functional; settings: Homo sapiens
SF-295 = experiment: In vitro inhibition of tumor cell growth of SF-295, CNS tumor cell line; type: functional; settings: Homo sapiens
Tubulin (Bos taurus) = Tubulin (Bos taurus) (UniProt Q6B856+Q862L2+Q862F3); experiment: Inhibition of colchicine binding to tubulin isolated from bovine brain tissue; type: functional; parameters: concentration or dose not given beside the values; settings: concentration not given here
How it was run: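 1.0 μM tubulin incubated with 5.0 μM [3H]colchicine and 5.0 μM test agent; bound colchicine measured by DEAE-cellulose filter technique.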

Tubulin beta chain = Tubulin beta chain (Bos taurus, UniProt Q6B856); experiment: Inhibition of tubulin polymerization; type: functional
Tubulin beta chain, sequence (Q6B856 whole entry): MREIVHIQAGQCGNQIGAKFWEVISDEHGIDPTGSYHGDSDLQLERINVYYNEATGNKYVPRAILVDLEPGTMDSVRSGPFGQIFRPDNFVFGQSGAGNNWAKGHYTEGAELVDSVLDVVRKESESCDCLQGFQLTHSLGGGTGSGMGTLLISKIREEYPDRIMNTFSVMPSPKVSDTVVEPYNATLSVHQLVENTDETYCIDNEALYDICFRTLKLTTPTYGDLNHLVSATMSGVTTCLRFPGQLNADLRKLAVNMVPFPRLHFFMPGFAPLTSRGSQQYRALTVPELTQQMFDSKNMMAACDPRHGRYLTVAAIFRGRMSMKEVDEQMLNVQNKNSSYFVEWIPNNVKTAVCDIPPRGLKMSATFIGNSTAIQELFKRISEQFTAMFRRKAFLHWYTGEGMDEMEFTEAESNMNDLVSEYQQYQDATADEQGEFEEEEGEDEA

KM-20L2 [2] = experiment: In vitro inhibition of tumor cell growth of KM20L2, colon cancer cell line; type: functional; settings: Homo sapiens
DMS-114 = experiment: In vitro inhibition of tumor cell growth of DMS114, a small-cell lung cancer cell line; settings: Homo sapiens
SF-268 [3] = experiment: In vitro inhibition of tumor cell growth ofSF-268, CNS tumor cell line; type: functional; settings: Homo sapiens
KM-20L2 [4] = experiment: Inhibition of in vitro tumor cell growth in KM20L2, colon cancer cell line; type: functional; settings: Homo sapiens

GI50 (HCT-116) [nM] | GI50 (NCI-H226) [nM] | GI50 (OVCAR-3) [nM] | GI50 (SK-MEL-5) [nM] | inhibition (Tubulin (Bos taurus)) [%] | pIC50 (Tubulin beta chain) | GI50 (DMS-114) [nM] | SMILES | GI50 (RXF 393) [nM] | GI50 (SF-268 [1]) [nM] | GI50 (SF-295) [nM] | GI50 (KM-20L2 [2]) [nM] | GI50 (SF-268 [3]) [µM] | GI50 (KM-20L2 [4]) [µM]
316 | 219 | 195 | 309 | 31 | 6.21 | 302 | COc1cc(OC)cc(-c2cc(O)c3cc4c(cc3n2)OCO4)c1 | 219 | 708 | 257 | 708 | – | –
174 | 200 | 45.7 | 37.1 | – | 6.24 | 240 | COc1cccc(-c2cc(O)c3cc4c(cc3n2)OCO4)c1 | 45.7 | – | 91.2 | 182 | 0.132 | –
60.3 | 447 | 81.3 | 20.9 | 37 | 6.07 | 513 | O=c1cc(-c2ccccc2F)[nH]c2cc3c(cc12)OCO3 | – | 2290 | 55 | – | – | –
28200 | 22900 | 39800 | 89100 | – | 4.85 | 25100 | COc1ccccc1-c1cc(O)c2cc3c(cc2n1)OCO3 | 15100 | – | 20900 | – | 64.6 | 18.6
– | – | – | – | 11 | 6.21 | – | COc1ccc2nc(-c3ccccc3)cc(O)c2c1 | – | – | – | – | – | –
676 | 1580 | 427 | 1740 | 12 | – | – | Cc1ccc(-c2cc(O)c3cc4c(cc3n2)OCO4)cc1 | – | 2190 | 1910 | 1410 | – | –
155 | 347 | – | 117 | 13 | 6.13 | – | COc1cccc(-c2cc(O)c3cc(OC)ccc3n2)c1 | 191 | 229 | 151 | – | – | –
195 | 372 | 170 | 195 | 18 | 6.08 | – | COc1ccc2nc(-c3cccc(N(C)C)c3)cc(O)c2c1 | 120 | 603 | 204 | – | – | –
> 100000 | 28800 | > 100000 | > 100000 | – | < 4.40 | > 100000 | COc1ccc(-c2cc(O)c3cc4c(cc3n2)OCO4)cc1 | 38000 | > 100000 | > 100000 | > 100000 | – | –
87.1 | 263 | 77.6 | 36.3 | 24 | 6.05 | – | Oc1cc(-c2ccccc2Cl)nc2cc3c(cc12)OCO3 | – | 692 | – | – | – | –
